Measurements taken from ChEMBL document CHEMBL1150387, “Development and experimental validation of a docking strategy for the generation of kinase-targeted libraries” (J Med Chem, 2008).

Key:
[1] = molecular target: T1, Tyrosine-protein kinase JAK3 (Homo sapiens) (UniProt P52333); experiment: Inhibition of JAK3 at 10 uM by HTRF assay relative to control
T1 sequence (whole entry): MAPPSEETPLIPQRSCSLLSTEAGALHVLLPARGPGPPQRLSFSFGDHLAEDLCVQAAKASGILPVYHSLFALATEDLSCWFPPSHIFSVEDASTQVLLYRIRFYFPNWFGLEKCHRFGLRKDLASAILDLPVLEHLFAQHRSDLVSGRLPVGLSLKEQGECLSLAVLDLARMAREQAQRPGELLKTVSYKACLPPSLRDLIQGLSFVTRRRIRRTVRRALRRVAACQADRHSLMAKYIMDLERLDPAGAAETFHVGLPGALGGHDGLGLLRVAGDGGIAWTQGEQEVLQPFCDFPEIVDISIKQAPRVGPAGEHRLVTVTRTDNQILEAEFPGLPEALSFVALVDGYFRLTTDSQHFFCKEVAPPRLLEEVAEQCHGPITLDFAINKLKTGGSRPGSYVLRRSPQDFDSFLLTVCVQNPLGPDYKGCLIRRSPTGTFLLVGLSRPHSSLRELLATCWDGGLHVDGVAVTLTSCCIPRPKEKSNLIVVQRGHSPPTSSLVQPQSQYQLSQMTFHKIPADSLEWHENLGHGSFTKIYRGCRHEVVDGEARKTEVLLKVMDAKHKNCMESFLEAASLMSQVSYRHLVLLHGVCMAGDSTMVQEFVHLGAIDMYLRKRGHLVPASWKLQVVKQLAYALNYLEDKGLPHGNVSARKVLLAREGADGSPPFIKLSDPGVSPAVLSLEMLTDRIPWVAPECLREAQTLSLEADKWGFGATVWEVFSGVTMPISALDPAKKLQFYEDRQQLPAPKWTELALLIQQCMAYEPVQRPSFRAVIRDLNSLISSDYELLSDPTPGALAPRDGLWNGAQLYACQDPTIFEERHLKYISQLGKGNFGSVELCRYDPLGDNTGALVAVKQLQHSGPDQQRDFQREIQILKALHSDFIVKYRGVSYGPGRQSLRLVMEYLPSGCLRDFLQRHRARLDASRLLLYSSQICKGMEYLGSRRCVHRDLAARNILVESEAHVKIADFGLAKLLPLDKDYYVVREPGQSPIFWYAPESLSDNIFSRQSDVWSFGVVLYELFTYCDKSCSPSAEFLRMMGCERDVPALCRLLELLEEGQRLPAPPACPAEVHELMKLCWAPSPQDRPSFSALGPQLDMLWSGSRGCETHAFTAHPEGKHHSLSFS
Summary of the method: (§1)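 HTRF kinase assay, one panel of kinases. Inhibitor stock 50 µM in 100% DMSO; tested at 10 µM. ATP and substrate at final levels near Km. Final buffer: 50 mM Hepes/NaOH pH 7.4, 40 µM Na3VO4, 0.005% Tween-20, 1 mM DTT, MnCl2 or MgCl2 at kinase-dependent levels. Started by adding ATP/substrate. Reaction run at room temperature, time varied by kinase. Detection mix in 50 mM Hepes pH 7.4, 0.1% BSA, 150 mM KF, incubated ≥1 h at room temperature. Activity expressed as % of uninhibited control; n=2.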

[2] = molecular target: Tyrosine-protein kinase Lck (Homo sapiens) (UniProt P06239); experiment: Inhibition of Lck at 10 uM by HTRF assay relative to control; summary of the method: as §1
Chain of Tyrosine-protein kinase Lck (Homo sapiens) (P06239 2-509 limits assumed): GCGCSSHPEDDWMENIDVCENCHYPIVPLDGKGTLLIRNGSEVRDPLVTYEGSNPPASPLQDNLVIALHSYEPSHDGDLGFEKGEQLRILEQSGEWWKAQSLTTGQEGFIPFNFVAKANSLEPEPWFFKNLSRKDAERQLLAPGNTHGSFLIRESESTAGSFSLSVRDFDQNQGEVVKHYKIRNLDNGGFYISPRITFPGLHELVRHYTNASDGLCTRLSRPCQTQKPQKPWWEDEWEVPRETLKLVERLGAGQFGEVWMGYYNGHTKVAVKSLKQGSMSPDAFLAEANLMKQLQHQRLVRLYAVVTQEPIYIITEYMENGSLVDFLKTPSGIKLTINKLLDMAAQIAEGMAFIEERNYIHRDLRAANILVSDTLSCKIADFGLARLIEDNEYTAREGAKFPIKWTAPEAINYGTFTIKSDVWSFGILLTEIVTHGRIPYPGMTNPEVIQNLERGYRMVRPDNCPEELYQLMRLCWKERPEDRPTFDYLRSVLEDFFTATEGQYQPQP

[3] = molecular target: RAC-alpha serine/threonine-protein kinase (Homo sapiens) (UniProt P31749); experiment: Inhibition of AKT1/PKBalpha at 10 uM by HTRF assay relative to control; summary of the method: as §1
Chain of RAC-alpha serine/threonine-protein kinase (Homo sapiens) (P31749 whole entry): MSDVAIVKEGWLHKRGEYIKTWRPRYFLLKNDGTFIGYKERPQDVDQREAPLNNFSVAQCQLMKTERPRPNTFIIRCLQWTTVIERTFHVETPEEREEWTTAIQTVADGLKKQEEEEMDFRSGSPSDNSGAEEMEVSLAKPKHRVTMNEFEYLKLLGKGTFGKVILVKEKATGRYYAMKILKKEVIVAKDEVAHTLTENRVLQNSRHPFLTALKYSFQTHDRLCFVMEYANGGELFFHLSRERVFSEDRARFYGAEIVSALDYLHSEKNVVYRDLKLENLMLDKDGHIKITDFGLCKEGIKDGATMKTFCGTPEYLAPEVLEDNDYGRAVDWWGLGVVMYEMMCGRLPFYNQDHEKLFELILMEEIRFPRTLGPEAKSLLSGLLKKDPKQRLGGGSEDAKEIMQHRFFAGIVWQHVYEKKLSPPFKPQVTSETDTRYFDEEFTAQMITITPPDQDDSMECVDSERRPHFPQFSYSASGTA

[4] = molecular target: Calcium/calmodulin-dependent protein kinase type II subunit alpha (Homo sapiens) (UniProt Q9UQM7); experiment: Inhibition of CaMK2alpha at 10 uM by HTRF assay relative to control; summary of the method: as §1
Chain of Calcium/calmodulin-dependent protein kinase type II subunit alpha (Homo sapiens) (Q9UQM7 whole entry): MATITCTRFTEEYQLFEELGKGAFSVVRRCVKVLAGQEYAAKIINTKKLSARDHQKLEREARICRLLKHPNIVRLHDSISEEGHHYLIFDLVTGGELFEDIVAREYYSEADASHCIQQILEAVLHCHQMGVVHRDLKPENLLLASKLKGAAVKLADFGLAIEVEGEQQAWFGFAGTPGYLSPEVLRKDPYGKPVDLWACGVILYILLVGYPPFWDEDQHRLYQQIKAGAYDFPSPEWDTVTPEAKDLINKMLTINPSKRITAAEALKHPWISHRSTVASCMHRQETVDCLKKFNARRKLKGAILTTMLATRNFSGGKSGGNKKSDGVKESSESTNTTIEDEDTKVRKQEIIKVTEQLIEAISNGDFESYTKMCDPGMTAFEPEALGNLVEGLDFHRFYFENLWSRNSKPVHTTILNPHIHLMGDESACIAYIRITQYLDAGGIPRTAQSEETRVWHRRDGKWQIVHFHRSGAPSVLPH

[5] = molecular target: 3-phosphoinositide-dependent protein kinase 1 (Homo sapiens) (UniProt O15530); experiment: Inhibition of PDK1 at 10 uM by HTRF assay relative to control
Chain of 3-phosphoinositide-dependent protein kinase 1 (Homo sapiens) (O15530 whole entry, looked up): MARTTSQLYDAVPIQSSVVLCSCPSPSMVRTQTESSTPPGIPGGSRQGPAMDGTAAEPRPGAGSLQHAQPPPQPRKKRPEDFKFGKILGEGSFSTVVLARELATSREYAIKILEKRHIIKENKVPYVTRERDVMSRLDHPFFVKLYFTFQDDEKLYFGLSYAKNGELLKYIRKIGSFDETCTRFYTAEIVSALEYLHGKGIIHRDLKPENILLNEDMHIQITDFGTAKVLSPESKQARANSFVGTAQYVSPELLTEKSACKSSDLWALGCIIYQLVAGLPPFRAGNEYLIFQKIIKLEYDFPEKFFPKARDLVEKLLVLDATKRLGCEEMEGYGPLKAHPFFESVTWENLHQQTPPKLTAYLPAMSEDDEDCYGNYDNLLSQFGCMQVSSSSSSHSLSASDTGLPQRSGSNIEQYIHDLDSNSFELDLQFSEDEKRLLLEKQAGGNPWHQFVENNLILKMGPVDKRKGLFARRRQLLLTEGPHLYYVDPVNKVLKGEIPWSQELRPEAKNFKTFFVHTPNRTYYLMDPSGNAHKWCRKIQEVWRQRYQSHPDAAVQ

[6] = molecular target: Platelet-derived growth factor receptor beta (Homo sapiens) (UniProt P09619); experiment: Inhibition of PDGFRbeta at 10 uM by HTRF assay relative to control; summary of the method: as §1
Chain of Platelet-derived growth factor receptor beta (Homo sapiens) (P09619 whole entry): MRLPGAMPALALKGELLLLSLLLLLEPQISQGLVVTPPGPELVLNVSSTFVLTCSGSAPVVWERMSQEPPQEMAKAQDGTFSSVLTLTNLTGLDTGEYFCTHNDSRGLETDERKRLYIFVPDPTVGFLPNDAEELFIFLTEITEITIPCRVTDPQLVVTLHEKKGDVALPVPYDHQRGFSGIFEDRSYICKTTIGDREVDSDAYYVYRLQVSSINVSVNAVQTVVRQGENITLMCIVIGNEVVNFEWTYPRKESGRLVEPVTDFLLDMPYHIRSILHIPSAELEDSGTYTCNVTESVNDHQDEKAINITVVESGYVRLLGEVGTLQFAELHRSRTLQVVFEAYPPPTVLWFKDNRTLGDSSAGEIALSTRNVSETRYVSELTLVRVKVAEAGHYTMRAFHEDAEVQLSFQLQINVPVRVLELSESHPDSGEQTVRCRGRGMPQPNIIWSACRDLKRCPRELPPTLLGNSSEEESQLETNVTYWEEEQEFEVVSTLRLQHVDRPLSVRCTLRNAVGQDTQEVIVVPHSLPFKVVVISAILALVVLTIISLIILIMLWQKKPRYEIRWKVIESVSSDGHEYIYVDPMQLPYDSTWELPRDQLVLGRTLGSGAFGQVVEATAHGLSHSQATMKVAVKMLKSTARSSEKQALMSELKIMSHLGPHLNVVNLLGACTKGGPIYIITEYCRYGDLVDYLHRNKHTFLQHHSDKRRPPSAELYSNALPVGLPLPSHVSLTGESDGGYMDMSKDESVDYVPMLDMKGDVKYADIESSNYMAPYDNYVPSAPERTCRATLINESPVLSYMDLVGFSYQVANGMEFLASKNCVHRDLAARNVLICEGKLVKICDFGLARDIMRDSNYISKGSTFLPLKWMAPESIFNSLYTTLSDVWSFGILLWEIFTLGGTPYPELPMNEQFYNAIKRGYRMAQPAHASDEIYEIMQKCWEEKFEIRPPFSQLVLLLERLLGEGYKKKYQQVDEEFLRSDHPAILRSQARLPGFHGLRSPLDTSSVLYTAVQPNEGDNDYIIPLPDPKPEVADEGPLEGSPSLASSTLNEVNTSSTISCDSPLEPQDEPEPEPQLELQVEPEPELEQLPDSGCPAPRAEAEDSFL

[7] = molecular target: Cyclin-dependent kinase 2 (Homo sapiens) (UniProt P24941); experiment: Inhibition of CDK2 at 10 uM by HTRF assay relative to control; summary of the method: as §1
[8] = molecular target: MAP kinase-activated protein kinase 2 (Homo sapiens) (UniProt P49137); experiment: Inhibition of MAPKAPK2 at 10 uM by HTRF assay relative to control; summary of the method: as §1
Chain of MAP kinase-activated protein kinase 2 (Homo sapiens) (P49137 whole entry, looked up): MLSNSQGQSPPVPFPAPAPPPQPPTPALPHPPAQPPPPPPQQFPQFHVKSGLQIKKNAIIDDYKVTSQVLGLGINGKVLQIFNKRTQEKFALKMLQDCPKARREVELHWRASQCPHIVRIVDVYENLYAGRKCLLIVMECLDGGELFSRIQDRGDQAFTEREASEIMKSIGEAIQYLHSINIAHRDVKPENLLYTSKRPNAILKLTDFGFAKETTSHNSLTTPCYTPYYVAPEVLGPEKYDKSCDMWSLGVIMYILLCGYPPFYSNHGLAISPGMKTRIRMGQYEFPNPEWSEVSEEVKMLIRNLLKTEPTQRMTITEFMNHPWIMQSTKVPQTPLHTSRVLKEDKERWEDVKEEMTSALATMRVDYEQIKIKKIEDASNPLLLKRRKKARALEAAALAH

[9] = molecular target: Focal adhesion kinase 1 (Homo sapiens) (UniProt Q05397); experiment: Inhibition of FAK at 10 uM by HTRF assay relative to control; summary of the method: as §1
[10] = molecular target: Vascular endothelial growth factor receptor 1 (Homo sapiens) (UniProt P17948); experiment: Inhibition of FLT1 at 10 uM by HTRF assay relative to control; summary of the method: as §1
Chain of Vascular endothelial growth factor receptor 1 (Homo sapiens) (P17948 whole entry): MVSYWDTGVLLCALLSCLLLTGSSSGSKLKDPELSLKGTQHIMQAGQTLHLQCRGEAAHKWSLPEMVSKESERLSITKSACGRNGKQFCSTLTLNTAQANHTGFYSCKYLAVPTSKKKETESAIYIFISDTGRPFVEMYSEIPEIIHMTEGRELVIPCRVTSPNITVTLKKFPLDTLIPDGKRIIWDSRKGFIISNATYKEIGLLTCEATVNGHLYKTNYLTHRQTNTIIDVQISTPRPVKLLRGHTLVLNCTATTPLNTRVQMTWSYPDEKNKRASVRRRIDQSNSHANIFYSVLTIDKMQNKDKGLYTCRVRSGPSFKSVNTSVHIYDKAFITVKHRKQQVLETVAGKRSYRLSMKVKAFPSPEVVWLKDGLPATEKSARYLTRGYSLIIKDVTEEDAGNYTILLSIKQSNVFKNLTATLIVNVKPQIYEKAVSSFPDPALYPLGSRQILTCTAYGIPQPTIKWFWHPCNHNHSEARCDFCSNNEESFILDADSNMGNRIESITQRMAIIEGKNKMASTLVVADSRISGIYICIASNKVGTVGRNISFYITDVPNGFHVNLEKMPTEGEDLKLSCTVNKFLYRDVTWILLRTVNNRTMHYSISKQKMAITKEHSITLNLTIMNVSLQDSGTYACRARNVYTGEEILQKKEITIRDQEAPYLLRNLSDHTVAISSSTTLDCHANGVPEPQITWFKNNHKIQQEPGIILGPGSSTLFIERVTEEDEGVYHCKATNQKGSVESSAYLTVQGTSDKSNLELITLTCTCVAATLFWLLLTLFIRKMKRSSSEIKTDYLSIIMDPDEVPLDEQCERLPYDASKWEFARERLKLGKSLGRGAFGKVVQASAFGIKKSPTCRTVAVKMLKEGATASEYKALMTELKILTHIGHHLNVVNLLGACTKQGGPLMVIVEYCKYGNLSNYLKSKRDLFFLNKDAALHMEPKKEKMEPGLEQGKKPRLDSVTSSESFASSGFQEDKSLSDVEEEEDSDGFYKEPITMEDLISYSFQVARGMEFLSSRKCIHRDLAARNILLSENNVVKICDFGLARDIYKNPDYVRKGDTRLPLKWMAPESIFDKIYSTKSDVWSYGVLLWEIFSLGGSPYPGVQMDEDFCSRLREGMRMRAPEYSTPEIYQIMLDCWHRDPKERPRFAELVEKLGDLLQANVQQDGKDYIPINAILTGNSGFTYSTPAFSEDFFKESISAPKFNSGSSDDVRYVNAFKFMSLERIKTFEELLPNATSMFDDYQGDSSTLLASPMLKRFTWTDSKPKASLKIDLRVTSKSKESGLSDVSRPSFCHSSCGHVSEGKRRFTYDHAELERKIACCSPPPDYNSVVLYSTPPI

[11] = molecular target: Fibroblast growth factor receptor 1 (Homo sapiens) (UniProt P11362); experiment: Inhibition of FGFR1 at 10 uM by HTRF assay relative to control; summary of the method: as §1
[12] = molecular target: Vascular endothelial growth factor receptor 2 (Homo sapiens) (UniProt P35968); experiment: Inhibition of KDR at 10 uM by HTRF assay relative to control; summary of the method: as §1

Structure (SMILES)	inhibition [1]	inhibition [2]	inhibition [3]	inhibition [4]	inhibition [5]	inhibition [6]	inhibition [7]	inhibition [8]	inhibition [9]	inhibition [10]	inhibition [11]	inhibition [12]
Cc1cccc(Nc2nccc(Nc3cccc(C(=O)N(C)CCc4ccccn4)c3)n2)c1	50%	45%	0%	0%	8%	93%	28%	0%	99%	34%	82%	81%
Nc1nc(Nc2ccc3ncsc3c2)cc(N2CCC[C@H]2C(=O)N[C@@H](CO)c2ccccc2)n1	6%	0%	0%	0%	2%	6%	1%	1%	7%	5%	7%	10%
Nc1nc(N2CCOCC2)cc(N2CCC(C(=O)NCc3cccs3)CC2)n1	0%	0%	0%	0%	0%	8%	14%	0%	3%	0%	11%	17%
COC[C@@H]1CCCN1C(=O)C1CCCN1c1cc(Nc2cccc(Br)c2)ncn1 (stereo partly specified)	8%	0%	0%	0%	0%	6%	4%	0%	5%	0%	0%	0%
COc1cccc(Nc2cc(Nc3cccc(C(=O)NCCCn4ccnc4)c3)nc(N)n2)c1	11%	0%	1%	0%	1%	7%	2%	0%	10%	4%	6%	13%
COC[C@@H]1CCCN1C(=O)[C@@H]1CCCN1c1cc(Nc2cccc(OC)c2)nc(N)n1	0%	0%	0%	0%	0%	4%	7%	2%	2%	3%	0%	4%
Cc1cccc(N(C)c2cc(Nc3cccc(C(=O)NCCCn4ccnc4)c3)ncn2)c1	3%	24%	0%	0%	0%	37%	12%	0%	15%	0%	5%	26%
COc1ccc(-c2noc(CN3CCN(c4cc(Nc5cccc(O)c5)ncn4)CC3)n2)cc1	9%	0%	0%	0%	4%	6%	6%	0%	3%	0%	0%	0%
COc1cccc(Nc2cc(N3CCC[C@H]3C(=O)NCCc3ccc(O)cc3)nc(N)n2)c1	0%	0%	1%	0%	0%	0%	3%	0%	3%	2%	7%	6%
Cc1cccc(Nc2cc(Nc3cccc(C(=O)N(CC(C)O)CC(C)O)c3)ncn2)c1 (stereo unspecified)	7%	26%	2%	0%	2%	32%	3%	0%	20%	83%	59%	83%
O=C(c1nc(SCc2ccc(Cl)cc2)n2ccccc12)N1CCN(c2cc(Nc3cccc(Br)c3)ncn2)CC1	0%	0%	0%	0%	0%	10%	5%	2%	1%	0%	14%	0%
Nc1nc(Nc2ccc(C(=O)NCCc3ccncc3)cc2)cc(N2CCOCC2)n1	0%	0%	2%	0%	1%	13%	2%	1%	3%	0%	0%	13%
Cc1cccc(N(C)c2cc(Nc3cccc(C(=O)N(CC(C)C)CC(C)C)c3)ncn2)c1	0%	0%	0%	0%	0%	9%	6%	0%	1%	5%	0%	5%
